Measured values published in ChEMBL document CHEMBL1138353, “Facile stereospecific synthesis and biological evaluation of (S)- and (R)-2-amino-2-methyl-4-[123I]iodo-3-(E)-butenoic acid for brain tumor imaging with single photon emission computerized tomography” (J Med Chem, 2007).

Legend:
Thyroid gland [1] = assay: Biodistribution in 9L cells bearing Fischer 344 rat thyroid at 15 to 30 uCi, iv after 30 mins; type: ADME, organism-based; details: in vivo, 0.5 h
Method in brief: (§1)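 Male Fischer 344 rats (125–175 g) bearing intracranial 9L gliosarcoma implants; radioiodinated tracer (123I for S, 131I for R) purified in saline, given intravenously. Tissues harvested at 30, 60 or 120 min, radioactivity expressed as %ID/g (thyroid per organ). Groups: S study 5 rats per time; R study 5 at 30 min, 4 at 60 and 120 min.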

Blood [2] = assay: Biodistribution in 9L cells bearing Fischer 344 rat blood at 15 to 30 uCi, iv after 30 mins; type: ADME, organism-based; details: in vivo, 0.5 h; method in brief: as §1
Kidney [3] = assay: Biodistribution in 9L cells bearing Fischer 344 rat kidney at 15 to 30 uCi, iv after 120 mins; type: ADME, organism-based; details: in vivo, 2 h; method in brief: as §1
Kidney [4] = assay: Biodistribution in 9L cells bearing Fischer 344 rat kidney at 15 to 30 uCi, iv after 30 mins; type: ADME, organism-based; details: in vivo, 0.5 h; method in brief: as §1
9L [5] = assay: Drug uptake per 10^6 cells in rat 9L cells after 30 mins assessed as uptake inhibition in presence of 2-aminobicyclo[2.2.1]-heptane-2-carboxylic acid relative to control; type: ADME, cell-based; set-up: scale not given: the % may be the effect or the level left; details: 0.5 h
Method in brief: (§2)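 Cultured rat 9L gliosarcoma cells incubated 30 min with 131I-labelled tracer, with or without A-type inhibitor N-MeAIB or L-type inhibitor BCH. Uptake expressed as percent of initial dose per 1 × 10^6 cells, normalized for dose and cell number. Inhibition compared to control by one-way ANOVA; SD shown.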

Testes [6] = assay: Biodistribution in 9L cells bearing Fischer 344 rat testes at 15 to 30 uCi, iv after 60 mins; type: ADME, organism-based, Testis; details: in vivo, 1 h; method in brief: as §1
Liver [7] = assay: Biodistribution in 9L cells bearing Fischer 344 rat liver at 15 to 30 uCi, iv after 30 mins; type: ADME, organism-based; details: in vivo, 0.5 h; method in brief: as §1
Pancreas [8] = assay: Biodistribution in 9L cells bearing Fischer 344 rat pancreas at 15 to 30 uCi, iv after 120 mins; type: ADME, organism-based; details: in vivo, 2 h; method in brief: as §1
Blood [9] = assay: Biodistribution in 9L cells bearing Fischer 344 rat blood at 15 to 30 uCi, iv after 120 mins; type: ADME, organism-based; details: in vivo, 2 h; method in brief: as §1
9L [10] = assay: Drug uptake per 10^6 cells in rat 9L cells after 30 mins; type: ADME, cell-based; details: 0.5 h; method in brief: as §2
Spleen [11] = assay: Biodistribution in 9L cells bearing Fischer 344 rat spleen at 15 to 30 uCi, iv after 120 mins; type: ADME, organism-based; details: in vivo, 2 h; method in brief: as §1
Lung [12] = assay: Biodistribution in 9L cells bearing Fischer 344 rat lung at 15 to 30 uCi, iv after 120 mins; type: ADME, organism-based; details: in vivo, 2 h; method in brief: as §1
Brain [13] = assay: Biodistribution in 9L cells bearing Fischer 344 rat brain at 15 to 30 uCi, iv after 60 mins; type: ADME, organism-based; details: in vivo, 1 h; method in brief: as §1
Muscle tissue [14] = assay: Biodistribution in 9L cells bearing Fischer 344 rat muscle at 15 to 30 uCi, iv after 30 mins; type: ADME, organism-based; details: in vivo, 0.5 h; method in brief: as §1
Bone [15] = assay: Biodistribution in 9L cells bearing Fischer 344 rat bone at 15 to 30 uCi, iv after 120 mins; type: ADME, organism-based, Bone element; details: in vivo, 2 h; method in brief: as §1
Liver [16] = assay: Biodistribution in 9L cells bearing Fischer 344 rat liver at 15 to 30 uCi, iv after 60 mins; type: ADME, organism-based; details: in vivo, 1 h; method in brief: as §1
Pancreas [17] = assay: Biodistribution in 9L cells bearing Fischer 344 rat pancreas at 15 to 30 uCi, iv after 30 mins; type: ADME, organism-based; details: in vivo, 0.5 h; method in brief: as §1
Brain [18] = assay: Biodistribution in 9L cells bearing Fischer 344 rat brain at 15 to 30 uCi, iv after 120 mins; type: ADME, organism-based; details: in vivo, 2 h; method in brief: as §1
Nucleic Acid [19] = assay: Ratio of drug level in tumor to brain in 9L cells bearing Fischer 344 rat at 15 to 30 uCi, iv after 30 mins; type: ADME, organism-based; details: in vivo, 0.5 h
Method in brief: (§3)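 Intracranial 9L gliosarcoma in male Fischer 344 rats (125–175 g). The 123I-labelled (S) or 131I-labelled (R) tracer was given iv in saline. Tumor and normal brain %ID/g were measured at 30, 60 or 120 min, and the ratio was taken from these. Groups were 5 per time for S, and 5/4/4 for R.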

Rattus norvegicus [20] = assay: Biodistribution in 9L cells bearing Fischer 344 rat tumor at 15 to 30 uCi, iv after 120 mins; type: ADME, organism-based, Neoplasm; details: in vivo, 2 h; method in brief: as §1
Bone [21] = assay: Biodistribution in 9L cells bearing Fischer 344 rat bone at 15 to 30 uCi, iv after 60 mins; type: ADME, organism-based, Bone element; details: in vivo, 1 h; method in brief: as §1
Nucleic Acid [22] = assay: Ratio of drug level in tumor to brain in 9L cells bearing Fischer 344 rat at 15 to 30 uCi, iv after 120 mins; type: ADME, organism-based; details: in vivo, 2 h; method in brief: as §3
Rattus norvegicus [23] = assay: Biodistribution in 9L cells bearing Fischer 344 rat tumor at 15 to 30 uCi, iv after 30 mins; type: ADME, organism-based, Neoplasm; details: in vivo, 0.5 h; method in brief: as §1
Rattus norvegicus [24] = assay: Biodistribution in 9L cells bearing Fischer 344 rat tumor at 15 to 30 uCi, iv after 60 mins; type: ADME, organism-based, Neoplasm; details: in vivo, 1 h; method in brief: as §1
Nucleic Acid [25] = assay: Ratio of drug level in tumor to brain in 9L cells bearing Fischer 344 rat at 15 to 30 uCi, iv after 60 mins; type: ADME, organism-based; details: in vivo, 1 h; method in brief: as §3
Muscle tissue [26] = assay: Biodistribution in 9L cells bearing Fischer 344 rat muscle at 15 to 30 uCi, iv after 60 mins; type: ADME, organism-based; details: in vivo, 1 h; method in brief: as §1
Blood [27] = assay: Biodistribution in 9L cells bearing Fischer 344 rat blood at 15 to 30 uCi, iv after 60 mins; type: ADME, organism-based; details: in vivo, 1 h; method in brief: as §1
Spleen [28] = assay: Biodistribution in 9L cells bearing Fischer 344 rat spleen at 15 to 30 uCi, iv after 30 mins; type: ADME, organism-based; details: in vivo, 0.5 h; method in brief: as §1
Pancreas [29] = assay: Biodistribution in 9L cells bearing Fischer 344 rat pancreas at 15 to 30 uCi, iv after 60 mins; type: ADME, organism-based; details: in vivo, 1 h; method in brief: as §1
Heart [30] = assay: Biodistribution in 9L cells bearing Fischer 344 rat heart at 15 to 30 uCi, iv after 60 mins; type: ADME, organism-based; details: in vivo, 1 h; method in brief: as §1
Liver [31] = assay: Biodistribution in 9L cells bearing Fischer 344 rat liver at 15 to 30 uCi, iv after 120 mins; type: ADME, organism-based; details: in vivo, 2 h; method in brief: as §1
Testes [32] = assay: Biodistribution in 9L cells bearing Fischer 344 rat testes at 15 to 30 uCi, iv after 120 mins; type: ADME, organism-based, Testis; details: in vivo, 2 h; method in brief: as §1
Lung [33] = assay: Biodistribution in 9L cells bearing Fischer 344 rat lung at 15 to 30 uCi, iv after 60 mins; type: ADME, organism-based; details: in vivo, 1 h; method in brief: as §1
Spleen [34] = assay: Biodistribution in 9L cells bearing Fischer 344 rat spleen at 15 to 30 uCi, iv after 60 mins; type: ADME, organism-based; details: in vivo, 1 h; method in brief: as §1
Testes [35] = assay: Biodistribution in 9L cells bearing Fischer 344 rat testes at 15 to 30 uCi, iv after 30 mins; type: ADME, organism-based, Testis; details: in vivo, 0.5 h; method in brief: as §1
Bone [36] = assay: Biodistribution in 9L cells bearing Fischer 344 rat bone at 15 to 30 uCi, iv after 30 mins; type: ADME, organism-based, Bone element; details: in vivo, 0.5 h; method in brief: as §1
Thyroid gland [37] = assay: Biodistribution in 9L cells bearing Fischer 344 rat thyroid at 15 to 30 uCi, iv after 60 mins; type: ADME, organism-based; details: in vivo, 1 h; method in brief: as §1
Heart [38] = assay: Biodistribution in 9L cells bearing Fischer 344 rat heart at 15 to 30 uCi, iv after 120 mins; type: ADME, organism-based; details: in vivo, 2 h; method in brief: as §1
Thyroid gland [39] = assay: Biodistribution in 9L cells bearing Fischer 344 rat thyroid at 15 to 30 uCi, iv after 120 mins; type: ADME, organism-based; details: in vivo, 2 h; method in brief: as §1
Lung [40] = assay: Biodistribution in 9L cells bearing Fischer 344 rat lung at 15 to 30 uCi, iv after 30 mins; type: ADME, organism-based; details: in vivo, 0.5 h; method in brief: as §1
Muscle tissue [41] = assay: Biodistribution in 9L cells bearing Fischer 344 rat muscle at 15 to 30 uCi, iv after 120 mins; type: ADME, organism-based; details: in vivo, 2 h; method in brief: as §1
Kidney [42] = assay: Biodistribution in 9L cells bearing Fischer 344 rat kidney at 15 to 30 uCi, iv after 60 mins; type: ADME, organism-based; details: in vivo, 1 h; method in brief: as §1
Brain [43] = assay: Biodistribution in 9L cells bearing Fischer 344 rat brain at 15 to 30 uCi, iv after 30 mins; type: ADME, organism-based; details: in vivo, 0.5 h; method in brief: as §1
Heart [44] = assay: Biodistribution in 9L cells bearing Fischer 344 rat heart at 15 to 30 uCi, iv after 30 mins; type: ADME, organism-based; details: in vivo, 0.5 h; method in brief: as §1

Drug uptake (Thyroid gland [1]): 0.08 %ID/organ | Drug uptake (Blood [2]): 0.22 % ID/g | Drug uptake (Kidney [3]): 1.76 % ID/g | Drug uptake (Kidney [4]): 2.91 % ID/g | Activity (9L [5]): 57% | Drug uptake (Testes [6]): 0.26 % ID/g | Drug uptake (Liver [7]): 0.31 % ID/g | Drug uptake (Pancreas [8]): 0.78 % ID/g | Drug uptake (Blood [9]): 0.56 % ID/g | Drug uptake (9L [10]): 0.07 %ID | Drug uptake (Spleen [11]): 0.31 % ID/g | Drug uptake (Lung [12]): 0.45 % ID/g | Drug uptake (Brain [13]): 0.066 % ID/g | Drug uptake (Muscle tissue [14]): 0.26 % ID/g | Drug uptake (Bone [15]): 0.26 % ID/g | Drug uptake (Liver [16]): 0.6 % ID/g | Drug uptake (Pancreas [17]): 1.21 % ID/g | Drug uptake (Brain [18]): 0.051 % ID/g | Ratio (Nucleic Acid [19]): 10 | Drug uptake (Rattus norvegicus [20]): 0.39 % ID/g | Drug uptake (Bone [21]): 0.34 % ID/g | Ratio (Nucleic Acid [22]): 7.6 | Drug uptake (Rattus norvegicus [23]): 0.19 % ID/g | Drug uptake (Rattus norvegicus [24]): 0.51 % ID/g | Ratio (Nucleic Acid [25]): 7.7 | Drug uptake (Muscle tissue [26]): 0.4 % ID/g | Drug uptake (Blood [27]): 0.69 % ID/g | Drug uptake (Spleen [28]): 0.3 % ID/g | Drug uptake (Pancreas [29]): 1.86 % ID/g | Drug uptake (Heart [30]): 0.43 % ID/g | Drug uptake (Liver [31]): 0.37 % ID/g | Drug uptake (Testes [32]): 0.23 % ID/g | Drug uptake (Lung [33]): 0.65 % ID/g | Drug uptake (Spleen [34]): 0.5 % ID/g | Drug uptake (Testes [35]): 0.09 % ID/g | Drug uptake (Bone [36]): 0.13 % ID/g | Drug uptake (Thyroid gland [37]): 0.25 %ID/organ | Drug uptake (Heart [38]): 0.34 % ID/g | Drug uptake (Thyroid gland [39]): 0.36 %ID/organ | Drug uptake (Lung [40]): 0.27 % ID/g | Drug uptake (Muscle tissue [41]): 0.26 % ID/g | Drug uptake (Kidney [42]): 3.43 % ID/g | Drug uptake (Brain [43]): 0.018 % ID/g | Drug uptake (Heart [44]): 0.19 % ID/g
SMILES: C[C@@](N)(/C=C/[131I])C(=O)O
